According to the array DNA melting data of Ke et al. (doi:10.1101/2024.01.08.574731):

How the values were obtained:
[1] = folding enthalpy; higher = less favourable; fluorescence melt of hairpins on a sequencing array, two-state fit; settings: sodium 0.088 M
In short: (§1)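 To match UV melts, fitted temperatures were raised by 9.35 °C. These fits were bootstrapped two-state models that gave melting temperature and folding enthalpy, combined by inverse variance over four replicates. The input was normalised Cy3 fluorescence of library hairpins with annealed Cy3 and quencher oligos on a sequenced MiSeq flow cell, imaged in 50 mM Na-HEPES pH 8.0, 25 mM NaCl in 2.5 °C steps up to 60 °C.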

[2] = melting temperature; fluorescence melt of hairpins on a sequencing array, two-state fit, raised by 9.35 °C to match UV melts; settings: sodium 0.088 M
In short: as §1

Row | Sequence | folding enthalpy [1] | Tm [2]
1 | GGATGTGGAAACGTATCC ((((..(....)..)))) | -93.4 kJ/mol | 35.1 °C
2 | GGATTAACGAAAGTTTCC (((..(((....)))))) | -81 kJ/mol | 28.2 °C
3 | GGATTACGAAAGTATCC (((.(((....)))))) | -93.1 kJ/mol | 42.3 °C
4 | GGATTAGGAAACCAATCC (((((.(....).))))) | -142 kJ/mol | 34.4 °C
5 | GGATTAGGAAACTAATCC (((((((....))))))) | -169 kJ/mol | 55 °C
6 | GGATTCACGAAAGTGTCC (((..(((....)))))) | -52.1 kJ/mol | 29.8 °C
7 | GGATTCCGAAAGGATCC (((.(((....)))))) | -122 kJ/mol | 49.6 °C
8 | GGATTCGAAAGAAAATCC ((((((....)))..))) | -89.6 kJ/mol | 29.9 °C
9 | GGATTCGGAAACGGATTC (.((.((....)).)).) | -69.9 kJ/mol | 32.3 °C
10 | GGATTGCGAAAGCAGTCC (((.(((....))).))) | -161 kJ/mol | 60.2 °C
11 | GGATTGGGAAACCAATTC (.(((((....))))).) | -117 kJ/mol | 44.2 °C
12 | GGATTGGGAAACTAATCC (((((.(....).))))) | -142 kJ/mol | 43.5 °C
13 | GGATTGGGAAACTAGTCC (((.(.(....).).))) | -98.8 kJ/mol | 27.3 °C
14 | GGATTGGGAAACTGATCC ((((..(....)..)))) | -117 kJ/mol | 34.4 °C
15 | GGATTTCGAAAGAAGTCC (((.(((....))).))) | -152 kJ/mol | 49.3 °C
16 | GGCAAAGGAAACTTCGCC (((.(((....))).))) | -124 kJ/mol | 41 °C
17 | GGCAAATCGAAAGATGCC (((..(((....)))))) | -125 kJ/mol | 47.6 °C
18 | GGCAACCGAAAGGTCGCC (((.(((....))).))) | -156 kJ/mol | 58.9 °C
19 | GGCAACGAAAGTTAGGCC ((((((....)))..))) | -118 kJ/mol | 46.2 °C
20 | GGCAACGAAAGTTGGGCC ((((((....)))..))) | -70.8 kJ/mol | 44.6 °C
21 | GGCAACGAAAGTTTGGCC ((((((....)))..))) | -114 kJ/mol | 46.4 °C
22 | GGCAACGAAAGTTTTGCC ((((((....)))..))) | -109 kJ/mol | 44.9 °C
23 | GGCAAGAAATTGCC (((((....))))) | -139 kJ/mol | 53 °C

Row | Sequence | folding enthalpy [1] | Tm [2]
24 | GGCAAGCGAAAGCTCGCC (((.(((....))).))) | -95.9 kJ/mol | 59.7 °C
25 | GGCAAGGAAACTTGCC ((((((....)))))) | -155 kJ/mol | 64.7 °C
26 | GGCAAGGGAAACCTCGCC (((.(((....))).))) | -134 kJ/mol | 47.1 °C
27 | GGCAAGGGAAACCTTACC ((.((((....)))).)) | -122 kJ/mol | 37.4 °C
28 | GGCAAGGGAAACCTTGCC (((((((....))))))) | -138 kJ/mol | 67.8 °C
29 | GGCAATACGAAAGTAGCC (((..(((....)))))) | -74.8 kJ/mol | 44.4 °C
30 | GGCACACGAAAGTGGCC (((.(((....)))))) | -96.9 kJ/mol | 62.2 °C
31 | GGCACAGGAAACCGTGCC (((((.(....).))))) | -184 kJ/mol | 56.8 °C
32 | GGCACCACGAAAGTGGCC (((..(((....)))))) | -48.7 kJ/mol | 38.1 °C
33 | GGCACCCCGAAAGGGGCC (((..(((....)))))) | -54 kJ/mol | 53.1 °C
34 | GGCACCCGAAAGGGGCC (((.(((....)))))) | -87.5 kJ/mol | 67.1 °C
35 | GGCACCGAAAGGTACGCC ((((((....)))..))) | -114 kJ/mol | 51.4 °C
36 | GGCACCGAAAGGTATGCC ((((((....)))..))) | -105 kJ/mol | 51.6 °C
37 | GGCACCGAAAGGTCAGCC ((((((....)))..))) | -101 kJ/mol | 49.2 °C
38 | GGCACCGGAAACGACGCC (((..((....))..))) | -125 kJ/mol | 42 °C
39 | GGCACGGGAAACCGTACC ((.((((....)))).)) | -144 kJ/mol | 48.4 °C
40 | GGCACTCGAAAGAGAGCC (((.(((....))).))) | -193 kJ/mol | 59 °C
41 | GGCACTGGAAACAATGCC ((((.((....)).)))) | -124 kJ/mol | 42.7 °C
42 | GGCACTGGAAACAGTACC ((.((((....)))).)) | -138 kJ/mol | 43 °C
43 | GGCAGAACGAAAGTTGCC (((..(((....)))))) | -114 kJ/mol | 50.9 °C
44 | GGCAGAGGAAACCCTGCC (((((.(....).))))) | -158 kJ/mol | 53.3 °C
45 | GGCAGAGGAAACTCTACC ((.((((....)))).)) | -99.6 kJ/mol | 38.3 °C
46 | GGCAGCCGAAAGGCCGCC (((.(((....))).))) | -93.3 kJ/mol | 66.9 °C

Row | Sequence | folding enthalpy [1] | Tm [2]
47 | GGCAGCGAAAGCTACGCC ((((((....)))..))) | -85.9 kJ/mol | 53.5 °C
48 | GGCAGCGAAAGCTGCGCC ((((((....)))..))) | -27.9 kJ/mol | 65.7 °C
49 | GGCAGCGAAAGCTTGCC ((((((....))).))) | -113 kJ/mol | 63.1 °C
50 | GGCAGCGAAAGCTTGGCC ((((((....)))..))) | -99.2 kJ/mol | 52.7 °C
51 | GGCAGCGGAAACGTTGCC ((((.((....)).)))) | -169 kJ/mol | 61.2 °C
52 | GGCAGGACGAAAGTCGCC (((..(((....)))))) | -160 kJ/mol | 55.4 °C
53 | GGCAGGGGAAACCTTGCC ((((.((....)).)))) | -206 kJ/mol | 55.3 °C
54 | GGCAGTCGAAAGACAGCC (((.(((....))).))) | -163 kJ/mol | 61.8 °C
55 | GGCAGTGCGAAAGCAGCC (((..(((....)))))) | -82.6 kJ/mol | 53 °C
56 | GGCAGTGGAAACACCACC ((..(((....)))..)) | -55.4 kJ/mol | 29.5 °C
57 | GGCAGTGGAAACACTGTC (.(((((....))))).) | -126 kJ/mol | 54.1 °C
58 | GGCAGTGGAAACGCTGCC (((((.(....).))))) | -177 kJ/mol | 62.7 °C
59 | GGCAGTGGAAACGCTGTC (.(((.(....).))).) | -97.9 kJ/mol | 44.5 °C
60 | GGCATACGAAAGTAGCC (((.(((....)))))) | -102 kJ/mol | 52.7 °C
61 | GGCATAGAAATATGCC ((((((....)))))) | -177 kJ/mol | 55.4 °C
62 | GGCATAGGAAACTATACC ((.((((....)))).)) | -77.7 kJ/mol | 31.2 °C
63 | GGCATCCGAAAGGACGCC (((.(((....))).))) | -204 kJ/mol | 57.2 °C
64 | GGCATCCGAAAGGAGGCC (((.(((....))).))) | -160 kJ/mol | 69.3 °C
65 | GGCATCGAAAGATAGCC ((((((....))).))) | -107 kJ/mol | 51.9 °C
66 | GGCATCGAAAGATCTGCC ((((((....)))..))) | -104 kJ/mol | 39.6 °C
67 | GGCATCGAAAGATGGGCC ((((((....)))..))) | -80.5 kJ/mol | 46.8 °C
68 | GGCATCGAAAGATTGCC ((((((....))).))) | -130 kJ/mol | 52.7 °C
69 | GGCATCGAAAGATTTGCC ((((((....)))..))) | -122 kJ/mol | 40.7 °C

Row | Sequence | folding enthalpy [1] | Tm [2]
70 | GGCATGAAAATGCC (((((....))))) | -109 kJ/mol | 62.8 °C
71 | GGCATGACGAAAGTCGCC (((..(((....)))))) | -119 kJ/mol | 52.6 °C
72 | GGCATGCGAAAGCAGCC (((.(((....)))))) | -90.5 kJ/mol | 64.3 °C
73 | GGCATGGGAAACCACGCC (((.(((....))).))) | -147 kJ/mol | 49.4 °C
74 | GGCCAACCGAAAGGTGCC (((..(((....)))))) | -99.5 kJ/mol | 50.4 °C
75 | GGCCAACGAAAGTTCGCC (((.(((....))).))) | -168 kJ/mol | 47 °C
76 | GGCCAACGAAAGTTTGCC (((.(((....))).))) | -191 kJ/mol | 50.7 °C
77 | GGCCAAGGAAACCTAGCC (((.(.(....).).))) | -114 kJ/mol | 31.3 °C
78 | GGCCAAGGAAACTCAGCC (((..((....))..))) | -48.7 kJ/mol | 30.2 °C
79 | GGCCAAGGAAACTTAGCC (((.(((....))).))) | -103 kJ/mol | 36.3 °C
80 | GGCCACGGAAACGTGACC ((.((((....)))).)) | -158 kJ/mol | 54.1 °C
81 | GGCCAGACGAAAGTCGCC (((..(((....)))))) | -55.8 kJ/mol | 54.1 °C
82 | GGCCAGGGAAACCCGACC ((.(.((....)).).)) | -49.8 kJ/mol | 32.5 °C
83 | GGCCATCGAAAGATAGCC (((.(((....))).))) | -123 kJ/mol | 48.3 °C
84 | GGCCATTCGAAAGAAGCC (((..(((....)))))) | -83.3 kJ/mol | 33.1 °C
85 | GGCCCAGGAAACTGGGTC (.(((((....))))).) | -144 kJ/mol | 59.8 °C
86 | GGCCCATCGAAAGATGCC (((..(((....)))))) | -52.1 kJ/mol | 34.6 °C
87 | GGCCCCACGAAAGTGGCC (((..(((....)))))) | -49.6 kJ/mol | 44.7 °C
88 | GGCCCCGGAAACGGGACC ((.((((....)))).)) | -108 kJ/mol | 59 °C
89 | GGCCCGCGAAAGCGCGCC (((.(((....))).))) | -111 kJ/mol | 64.4 °C
90 | GGCCCGCGAAAGCGTGCC (((.(((....))).))) | -111 kJ/mol | 67.3 °C
91 | GGCCCTCGAAAGAGTGCC (((.(((....))).))) | -185 kJ/mol | 53.3 °C
